Inhibition and Activity data for three molecules are collected here from ChEMBL document CHEMBL2331506, “Design, synthesis, antiviral and cytostatic evaluation of novel isoxazolidine nucleotide analogues with a carbamoyl linker” (Bioorg Med Chem, 2013).

The structures appear in SMILES notation. Active and inactive are the calls of the source. The rule behind the calls is not given here.

One data set deals with Human respirovirus 3. The experiment in a line: Antiviral activity against Parainfluenza virus 3 infected in african green monkey Vero cells assessed as reduction of virus-induced cytopathogenicity at 250 uM. The format is functional, organism-based. The essentials: (§1)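 Confluent monolayers (HEL fibroblasts, Vero, or HeLa cells as listed) were infected with 100 CCID50 of virus in the presence of varying compound concentrations. Virus-induced cytopathicity or plaque formation was scored once cytopathicity was complete in untreated infected controls. EC50 was taken as the concentration reducing cytopathogenicity or plaque formation by 50%.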
(Damage to the host cells serves as the signal in cytopathic effect assays.)

In the next data set the test system is Coxsackievirus B4. As to the kind of experiment: Antiviral activity against Coxsackievirus B4 infected in african green monkey Vero cells assessed as reduction of virus-induced cytopathogenicity at 250 uM. It is filed as functional, organism-based. In outline: as §1
The next data set relates to Sindbis virus. As to the kind of experiment: Antiviral activity against Sindbis virus infected in african green monkey Vero cells assessed as reduction of virus-induced cytopathogenicity at 250 uM. It is filed as functional, organism-based. In outline:
as §1

The test system of data set [1] is Vesicular stomatitis virus. The experiment in a line: Antiviral activity against Vesicular stomatitis virus infected in human HEL cells assessed as reduction of virus-induced cytopathogenicity at 250 uM. It is filed as functional, organism-based. In outline:
(§2)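 Confluent cell monolayers were infected with 100 CCID50 of virus while exposed to varying compound concentrations. Cytopathicity was scored once it was complete in untreated infected controls. EC50 was taken as the concentration that reduced virus-induced cytopathogenicity by 50%.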

Data set [2] has as its system Influenza A virus. As to the kind of experiment: Antiviral activity against Influenza A virus H1N1 infected in dog MDCK cells assessed as reduction of virus-induced cytopathogenicity at 250 uM. The format is functional, organism-based. In outline: as §2
The subject of data set [3] is Human alphaherpesvirus 1. The experiment in a line: Antiviral activity against thymidine kinase-deficient, ACV-resistant Herpes simplex virus 1 KOS infected in human HEL cells assessed as reduction of virus-induced cytopathogenicity at 250 uM. The format is functional, organism-based. The essentials:
as §2

The subject of another data set is MDCK. As to the kind of experiment: Cytotoxicity against dog MDCK cells assessed as alteration of cell morphology up to 100 uM by microscopic analysis. The format is cell-based, Canis lupus familiaris. The essentials:
(§3)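 Uninfected host-cell cultures were exposed to compound and examined by microscopy. Cytotoxicity was expressed as the minimum cytotoxic concentration (MCC) causing a microscopically detectable alteration of normal cell morphology.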

A further data set concerns HEL. As to the kind of experiment: Cytotoxicity against human HEL cells assessed as alteration of cell morphology up to 100 uM by microscopic analysis. The format is cell-based. In outline: as §3
A further data set relates to Feline coronavirus. As to the kind of experiment: Antiviral activity against Feline coronavirus infected in cat CRFK cells assessed as reduction of virus-induced cytopathogenicity at 250 uM. The format is functional, organism-based.
Another data set deals with Human alphaherpesvirus 2. The experiment in a line: Antiviral activity against Herpes simplex virus 2 G infected in human HEL cells assessed as reduction of virus-induced cytopathogenicity at 250 uM. The format is functional, organism-based. Particulars: strain G. The essentials: as §1
In data set [4] the test system is Human immunodeficiency virus 1. The experiment in a line: Antiviral activity against Human immunodeficiency virus 1 3B infected in human CEM cells assessed as reduction of virus-induced giant cell formation at 250 uM after 4 to 5 days. It is filed as functional, organism-based. The following applies: CCRF-CEM. In outline: (§4)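 CEM cells at 3 × 10^5 cells/mL were infected with HIV at 100 CCID50 per mL in the presence of compound dilutions. They were held 4–5 days at 37 °C in humidified CO2. Syncytium (giant cell) formation was scored microscopically, and EC50 was taken as the concentration inhibiting giant cell formation by 50%.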

The next data set has as its system HeLa. The experiment in a line: Cytotoxicity against human HeLa cells assessed as alteration of cell morphology up to 100 uM by microscopic analysis. The format is cell-based. The essentials: as §3
For data set [5], the system named is Vesicular stomatitis virus. As to the kind of experiment: Antiviral activity against Vesicular stomatitis virus infected in human HeLa cells assessed as reduction of virus-induced cytopathogenicity at 250 uM. It is filed as functional, organism-based. The essentials: as §2
The test system of data set [6] is Respiratory syncytial virus. The experiment in a line: Antiviral activity against Respiratory syncytial virus long infected in human HeLa cells assessed as reduction of virus-induced cytopathogenicity at 250 uM. The format is functional, organism-based. In outline: as §1
A further data set relates to Felid alphaherpesvirus 1. As to the kind of experiment: Antiviral activity against Feline herpes virus infected in cat CRFK cells assessed as reduction of virus-induced cytopathogenicity at 250 uM. The format is functional, organism-based.
Data set [7] can be described thus: Cytotoxicity against cat CRFK cells assessed as alteration of cell morphology up to 100 uM by microscopic analysis. The format is cell-based, Felis catus. The essentials: as §3
Data set [8] concerns Human immunodeficiency virus 2. The experiment in a line: Antiviral activity against Human immunodeficiency virus 2 ROD infected in human CEM cells assessed as reduction of virus-induced giant cell formation at 250 uM after 4 to 5 days. The format is functional, organism-based. The following applies: CCRF-CEM. The essentials:
as §4

The test system of data set [9] is Human alphaherpesvirus 1. The experiment in a line: Antiviral activity against Herpes simplex virus 1 KOS infected in human HEL cells assessed as reduction of virus-induced cytopathogenicity at 250 uM. The format is functional, organism-based. The essentials:
as §1

The subject of another data set is Influenza B virus. The experiment in a line: Antiviral activity against Influenza B virus infected in dog MDCK cells assessed as reduction of virus-induced cytopathogenicity at 250 uM. The format is functional, organism-based. The essentials:
as §2

Data set [10] concerns Influenza A virus. As to the kind of experiment: Antiviral activity against Influenza A virus H3N2 infected in dog MDCK cells assessed as reduction of virus-induced cytopathogenicity at 250 uM. The format is functional, organism-based. The essentials:
as §2

Data set [11] has as its system Mammalian orthoreovirus 1. The experiment in a line: Antiviral activity against Reovirus 1 infected in african green monkey Vero cells assessed as reduction of virus-induced cytopathogenicity at 250 uM. The format is functional, organism-based. The essentials: as §1
Another data set relates to Punta Toro virus. The experiment in a line: Antiviral activity against Punta Toro virus infected in african green monkey Vero cells assessed as reduction of virus-induced cytopathogenicity at 250 uM. It is filed as functional, organism-based. In outline: as §1
A further data set relates to Vero. As to the kind of experiment: Cytotoxicity against african green monkey Vero cells assessed as alteration of cell morphology up to 100 uM by microscopic analysis. It is filed as cell-based. The following applies: chlorocebus sabaeus. In outline:
as §3

Consider `CCOP(=O)(OCC)[C@H]1C[C@H](C(=O)Nc2ccc(C)cc2)ON1C` (relative stereo), for which the inhibition result (in the data set with Human respirovirus 3; in the data set with Coxsackievirus B4; with Sindbis virus; in [1]; in the data set on Influenza A virus [2]; with Human alphaherpesvirus 1 [3]) was “inactive” each time. Moreover, the inhibition result (in the data set with Feline coronavirus; with Human alphaherpesvirus 2; in data set [4]; in data set [5]; in [6]; in the data set with Felid alphaherpesvirus 1) was “inactive” each time. Further, the inhibition entry (in data set [8]; with Human alphaherpesvirus 1 [9]; in the data set on Influenza B virus; in the data set with Influenza A virus [10]; in data set [11]; in the data set with Punta Toro virus) was “inactive” in each case. For the same molecule, the Activity result (in the data set on MDCK; with HEL; in the data set on HeLa; in [7]; in the data set with Vero) was “Non-toxic” in each case.
With `CCOP(=O)(OCC)[C@@H]1C[C@H](C(=O)Nc2ccc(OC)c(OC)c2)ON1C` (mixture of isomers), the inhibition result (with Human respirovirus 3; with Coxsackievirus B4; with Sindbis virus; in data set [1]; in the data set with Influenza A virus [2]; in the data set on Human alphaherpesvirus 1 [3]) was “inactive” throughout. For the same molecule, the inhibition result (in the data set on Feline coronavirus; in the data set on Human alphaherpesvirus 2; in [4]; in data set [5]; in [6]; in the data set with Felid alphaherpesvirus 1) was “inactive” each time. The inhibition result (in [8]; in the data set with Human alphaherpesvirus 1 [9]; with Influenza B virus; with Influenza A virus [10]; in data set [11]; with Punta Toro virus) was “inactive” throughout. Further, the Activity entry (in the data set with MDCK; in the data set with HEL; in the data set with HeLa; in data set [7]; with Vero) was “Non-toxic” throughout.
Consider `CCOP(=O)(OCC)[C@H]1C[C@H](C(=O)Nc2ccccc2Br)ON1C` (mixture of isomers), for which the inhibition entry (in the data set on Human respirovirus 3; in the data set on Coxsackievirus B4; in the data set on Sindbis virus; in data set [1]; in the data set on Influenza A virus [2]; with Human alphaherpesvirus 1 [3]) was “inactive” each time. Besides, the inhibition result (in the data set on Feline coronavirus; with Human alphaherpesvirus 2; in data set [4]; in [5]; in data set [6]; in the data set on Felid alphaherpesvirus 1) was “inactive” each time. The inhibition entry (in [8]; in the data set on Human alphaherpesvirus 1 [9]; in the data set on Influenza B virus; in the data set with Influenza A virus [10]; in data set [11]; in the data set on Punta Toro virus) was “inactive” throughout. The Activity entry (in the data set with MDCK; in the data set with HEL; with HeLa; in [7]; in the data set on Vero) was “Non-toxic” in each case.
